GASC-1 inh: human JMJD2C demethylase inhibition. Q9H3R0. GST-JMJD2C(1-420) H3K9me3 demethylation, DELFIA europium. inhibition, % at 2.35 µM. actives 0.069% (n = 330,000). AID 2099;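 active means more than half of a compound's replicate wells show inhibition beyond 50%, single wells judged on their own value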;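 further: signal counts dimethyl H3K9 product captured on neutravidin plate; 0% = median of DMSO wells and 100% = 0.3 times that DMSO median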
Target sequence (Q9H3R0 1-420 limits assumed): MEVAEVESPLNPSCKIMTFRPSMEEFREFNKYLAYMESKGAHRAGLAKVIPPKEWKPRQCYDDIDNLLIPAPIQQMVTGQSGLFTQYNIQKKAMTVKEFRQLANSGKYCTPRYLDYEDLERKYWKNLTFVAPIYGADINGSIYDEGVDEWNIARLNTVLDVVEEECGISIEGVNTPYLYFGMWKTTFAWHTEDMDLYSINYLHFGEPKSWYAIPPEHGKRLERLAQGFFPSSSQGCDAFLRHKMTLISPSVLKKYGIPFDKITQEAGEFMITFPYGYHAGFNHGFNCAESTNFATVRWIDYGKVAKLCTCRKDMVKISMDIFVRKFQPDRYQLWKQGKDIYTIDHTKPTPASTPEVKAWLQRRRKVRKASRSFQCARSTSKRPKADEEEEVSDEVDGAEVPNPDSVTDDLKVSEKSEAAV
GalR3 antagonist: human GalR3 antagonism; O60755; HEK293 GalR3-CNG cAMP membrane potential fluorescence; galR3 body fused to GalR1 C-terminus; actives 0.44% (n = 360,000); AID 651719; inhibition, % at 3 µM;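 active means inhibition above the screen-wide average plus 3 SD, cut at about 13% in these data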;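 further: forskolin and galanin both at EC90 stimulate the cells; cAMP rise reported by CNG channel membrane potential dye signal; 0% = forskolin plus galanin with DMSO and 100% = forskolin alone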
NR2E3 ag-1: activates human photoreceptor nuclear receptor NR2E3; Q9Y5X4; GST-NR2E3/biotin-RetCOR TR-FRET, 1536-well; inhibition of corepressor binding, % at 4.78 µM; actives 0.12% (n = 320,000); AID 2300;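 active means percent inhibition above the cutoff of mean plus 3 SD of all tested compounds, set per screening campaign, cut at about 20% in these data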;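 further: 0% = DMSO wells and 100% = biotin wells as full block of FRET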
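Material: NR2E3–RetCOR corepressor complex / Amount: 1.35 nM GST-NR2E3 / Medium: Tris pH 7.5 / Compound: single nominal compound dose of 4.8 µM / Incubation: 5 h at 4 °C / Technique: TR-FRET, Eu(K)-anti-GST donor, streptavidin-D2 acceptor, ex 340, em 617/671 nm / Read-out basis: percent loss of FRET ratio relative to control wells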
Jurkat NFkB inh: inhibitors of the PMA/ionomycin-induced NF-kB reporter in Jurkat cells. AID 435003. inhibition, % at 4 µM. actives 0.53% (n = 330,000). PMA/ionomycin-induced NF-kB luciferase reporter, luminescence; in the data active means inhibition above about 50%
697 NFkB inh: lowers PMA/ionomycin-induced NF-kB signal in 697 B cells. 697 B-cell NF-kB luciferase reporter, 16 h. inhibition, % at 4 µM. actives 0.33% (n = 330,000); in the data active means inhibition above about 35%
NR2E3 ag-2: agonists of human NR2E3 nuclear receptor | Q9Y5X4 | CHO-S Gal4-NCOR/VP16-NR2E3 two-hybrid, luciferase | inhibition of corepressor binding, % at 3.98 µM | actives 0.35% (n = 360,000) | AID 602229;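 active means inhibition above the mean of all tested compounds plus 3 SD, cut at about 70% in these data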;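 further: 0% = DMSO with NR2E3 transfected cells and 100% = cells lacking NR2E3 construct; higher means lower luciferase signal from less NR2E3 corepressor binding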
GalR3 conf: GalR3 (human) antagonism, confirmation. inhibition, % at 3 µM. actives 59% (n = 1,600). shares compounds with GalR3 antagonist. HEK293 GalR3 CNG cAMP biosensor, membrane potential fluorescence; galR3 fused to GalR1 carboxy tail; challenged with forskolin and galanin at EC90;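 active means inhibition above the primary screen's cutoff, the mean inhibition of all screened compounds plus 3 SD, cut at about 13% in these data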;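 further: 0% = forskolin plus galanin and 100% = forskolin alone with DMSO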
CNG parental: counter-screen for GalR3 antagonists: nonspecific agonists in parental HEK-CNG cells. shares compounds with GalR3 antagonist. HEK293-CNG parental cells, cAMP membrane potential fluorescence; normalised: DMSO wells 0%, forskolin wells 100%. activation, % at 3 µM. actives 10% (n = 1,600). AID 652268; in the data active means activation above about 1.3%
Active calls of the source: *; . = no result shown. This is a sample that favours compounds with a hit; in the whole collection about 1.5% have one here.

SMILES | GASC-1 inh | GalR3 antagonist | NR2E3 ag-1 | Jurkat NFkB inh | 697 NFkB inh | NR2E3 ag-2 | GalR3 conf | CNG parental
Cc1oc(-c2ccc(Cl)cc2)nc1CSCC(=O)NC1CCN(Cc2ccccc2)CC1 | -12 | 96* | -1 | 29 | -37 | 19 | 106* | 1
O=C(c1cccnc1Cl)N1CCOCC1 | -1 | 13* | -1 | -9 | -3 | -2 | 2 | 0
O=C(C1=C(O)C(=O)N(Cc2cccnc2)C1c1cccc(Oc2ccccc2)c1)c1ccco1 (configuration not stated) | 7 | -6 | . | -1 | 5 | -10 | . | .
COc1ccc(NC(=O)c2ccc(CN3CCc4ccccc4C3)cc2)cc1OC | -7 | -4 | 2 | 11 | -1 | -24 | . | .
O=c1ccc(-c2ccccc2)nn1Cc1ccc(Cl)cc1 | -1 | 0 | 5 | . | . | 26 | . | .
CCOC(=O)c1sc2ncnc(N3CCN(C(=O)OCC)CC3)c2c1C | 14 | 15* | 3 | 10 | -6 | 2 | 21* | 0
CC(c1ccc(Cl)cc1)n1c(-c2ccc3ccccc3n2)n[nH]c1=S (configuration not stated) | -11 | 13* | 2 | -11 | -22 | -21 | 7 | 1
O=C(CCCN1C(=O)/C(=C\c2cccs2)SC1=S)Nc1cccc(C(=O)O)c1 | 19 | -2 | -3 | 11 | 8 | 24 | . | .
CCOC(=O)Cn1nc(C)c(NC(=O)COc2cccc(Cl)c2)c1C | -2 | 21* | 0 | 11 | 17 | 7 | 0 | 0
CC1(C)CC(=O)/C(=C(\O)CCCN2C(=O)c3ccccc3C2=O)C(=NCC(=O)O)C1 | 37 | 15* | -2 | -8 | -3 | -21 | 1 | 0
OCc1ccccc1O[C@@H]1O[C@H](CO)[C@@H](O)[C@H](O)[C@H]1O | -15 | -4 | 1 | 1 | 20 | -15 | . | .
COc1cc(CN(C)CC(=O)c2[nH]c(C)c(C(C)=O)c2C)ccc1OC(F)F | 8 | 19* | -2 | 19 | -3 | 39 | 12 | 0
COc1ccc(CCNC(=O)CN(Cc2ccc(Cl)cc2)S(C)(=O)=O)cc1 | -8 | -12 | . | 16 | -11 | -26 | . | .
CCOC(=O)c1ccc(N/C=C\C(=O)c2cccc(OC)c2)cc1 | -2 | 6 | 2 | -29 | -65 | -45 | . | .
COc1ccc(Cn2c(=O)[nH]c3cc(C(=O)N4CCN(Cc5ccccc5)CC4)ccc3c2=O)cc1 | 7 | 65* | 0 | 34 | -20 | 1 | 88* | 0
Cc1ccc(-c2csc(NCCn3c(C)nc4cc(C(F)(F)F)ccc43)n2)cc1 | -8 | -4 | . | -1 | 5 | -26 | . | .
Cc1[nH]nc(NCCO)c1[N+](=O)[O-] | -1 | . | -9 | 28 | 18 | -8 | 69* | -1
CC(=O)OCC(=O)Nc1ccc(Cl)cc1Cl | -1 | 19* | 2 | 10 | 3 | -1 | 0 | 0
COc1ccc(C(C)(NC(C)=O)c2nc(-c3ccccc3OC)cs2)cc1 (configuration not stated) | . | -6 | . | . | . | -7 | . | .
Cc1ccc(-n2nc(C)c(/C=N/n3c(C)n[nH]c3=S)c2Cl)cc1 | 7 | . | -2 | 14 | -14 | -9 | 11 | 1
Cc1c(Cl)cccc1NC(=O)N1CCCN(c2nc(-c3ccccc3)ns2)CC1 | -15 | 34* | 2 | 15 | -23 | 22 | 99* | -1
CCOc1ccc(NC(=O)c2ccc(CN3CCc4ccccc4C3)cc2)cc1 | 4 | 103* | 6 | 49 | -85 | -34 | 108* | 0
COc1ccc2[nH]c(=O)c(CN(Cc3ccco3)C(c3nnnn3Cc3ccccc3)C(C)C)cc2c1 (configuration not stated) | -7 | 13* | 3 | -9 | 0 | -6 | 0 | 0
CCN(CC)S(=O)(=O)c1ccc(/C=C/C(=O)Nc2ccc(Br)cc2F)cc1 | 13 | 59* | -1 | 31 | -56 | -10 | 99* | 0
CCO[C@@H]1OC(C(N)=O)=C[C@H](c2ccc(C(F)(F)F)cc2)[C@H]1CCCO | 0 | 16* | 1 | 3 | 1 | -2 | 5 | 0
SMILES | GASC-1 inh | GalR3 antagonist | NR2E3 ag-1 | Jurkat NFkB inh | 697 NFkB inh | NR2E3 ag-2 | GalR3 conf | CNG parental
COc1ccc(N2CCN(Cc3nc4c(c(=O)[nH]c(=O)n4C)n3CC(C)=O)CC2)cc1 | 13 | 13* | -3 | 4 | 15 | -46 | 1 | 0
CSc1nnc(CSc2cc(C)nc(N(C)C)n2)o1 | -1 | 0 | 0 | 14 | 4 | -12 | . | .
Cc1ccccc1NC(=O)CNc1ccc(Cl)c(C(F)(F)F)c1 | 2 | 14* | 3 | 26 | -9 | 7 | 2 | 0
COCCNC(=O)/C(C#N)=C/c1c(N2CC(C)OC(C)C2)nc2ccccn2c1=O (configuration not stated) | 11 | 25* | 2 | 42 | -46 | -2 | -1 | 0
O=C(O)CC1(CC(=O)Nc2cccc(C(=O)O)c2)CCCC1 | -2 | -5 | 5 | 5 | -19 | -24 | . | .
COCCCNC(=S)NC(=O)c1ccc(C)cc1 | 8 | 2 | 2 | -69 | -86 | -120 | . | .
COc1cccc(CN2CCC2(C)C(=O)NCCc2ccccn2)c1OC (configuration not stated) | . | -6 | . | . | . | -10 | . | .
COc1cc(/C=C2\SC(=Nc3c(C)n(C)n(-c4ccccc4)c3=O)NC2=O)ccc1O | . | 31* | . | . | . | 6 | 34* | 0
CC1CCC2(CC1)NC(=O)N(CC(=O)NCc1ccc(Cl)cc1)C2=O (configuration not stated) | 3 | 4 | . | 0 | 17 | 38 | . | .
CCCNC(=O)c1ccc(CN2CCc3ccccc3C2)cc1 | -4 | -1 | -5 | 0 | -16 | -8 | . | .
CCCCCCN1C[C@@H](O)[C@H](n2cc(-c3ccc(F)cc3)nn2)C[C@@H]1c1ccccc1 | . | -6 | . | . | . | -33 | . | .
CN(C(=O)c1ccccc1-c1ccccc1C(=O)O)c1ccccc1 | -4 | -8 | -2 | 4 | 2 | 11 | . | .
COc1ccc(Cl)cc1NC(=O)Nc1ccccc1C(N)=O | 22 | 4 | 1 | 7 | 16 | -20 | . | .

Source: PubChem
